Data set [1] concerns Salmonella typhimurium. As to the kind of experiment: Toxicity in Salmonella typhimurium TA 100 at 5 to 100 ug in presence of Fischer-344 rat liver S9 fraction. Type of data set: organism-based, Salmonella enterica subsp. enterica serovar Typhimurium. A digest of the protocol: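 Percent survivors were measured with diluted TA100 broth culture under the same S-9 plating conditions as the mutagenicity assay, except that excess histidine was added to the top agar.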

The test system of data set [2] is Salmonella typhimurium. As to the kind of experiment: Mutagenic activity in Salmonella typhimurium TA 100 at 5 to 100 ug by Ames test in presence of Fischer-344 rat liver S9 fraction relative to 5-methylchrysene. On the technique in general: The Ames test uses bacterial strains that need an amino acid and regain growth without it when mutated back.
The test system of data set [3] is Salmonella typhimurium. As to the kind of experiment: Mutagenic activity in Salmonella typhimurium TA 100 at 5 to 100 ug by Ames test in presence of Fischer-344 rat liver S9 fraction. Type of data set: toxicity, organism-based, Salmonella enterica subsp. enterica serovar Typhimurium. A digest of the protocol:
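TA100 plate-incorporation assay: compound in 50 µL Me₂SO, 0.1 mL overnight broth culture, 200 µL S-9 mix and 2 mL top agar (45 °C), poured on minimal glucose agar. S-9 from Aroclor 1254-induced rats (500 mg/kg, 5 days earlier); mix per mL: 100 µmol K phosphate pH 7.4, 8 µmol MgCl₂, 5 µmol G6P, 4 µmol NADP⁺. His⁺ revertants/plate, mean of four trials.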

Data set [4] concerns Salmonella typhimurium. As to the kind of experiment: Mutagenic activity in Salmonella typhimurium TA 100 at 5 to 100 ug by Ames test in absence of Fischer-344 rat liver S9 fraction. Type of data set: toxicity, organism-based, Salmonella enterica subsp. enterica serovar Typhimurium. The conditions noted are these: in vivo.
The test system of data set [5] is Salmonella typhimurium. The experiment in a line: Mutagenic activity in Salmonella typhimurium TA 100 at 50 ug by Ames test in absence of Fischer-344 rat liver S9 fraction. Type of data set: toxicity, organism-based, Salmonella enterica subsp. enterica serovar Typhimurium. The settings on record: in vivo.

With `COC(=O)c1cc2ccccc2c2ccc3c(c12)CCCC3`, the Activity entry in data set [1] and in data set [2] was “Non-toxic” throughout.

For the molecule `O=c1oc2cccc3ccc4c5ccccc5cc1c4c32`, the Activity result in data set [3] is given as “Toxic”; in data set [4], “Non-toxic”; in data set [1], “Non-toxic”.

In the case of `OCc1cc2ccccc2c2ccc3ccccc3c12`, the Activity entry in data set [1] and in data set [2] was “Non-toxic” in each case.

As to `Cc1cc2ccccc2c2ccc3c(c12)C=CC(O)C3O` (stereo not drawn), in data set [5], the Activity result is reported as “Toxic”.

On to `Cc1cc2ccccc2c2c(C)cc3ccccc3c12`, for which the Activity entry is “Toxic” in data set [3] and “Non-toxic” in data set [1].

On to `Cc1cc2ccccc2c2ccc3ccccc3c12`, for which the Activity result in data set [3] was “Toxic”; in data set [1], “Non-toxic”.

With `COC(=O)c1cc2ccccc2c2ccc3ccccc3c12`, the Activity entry in data set [1] and in data set [2] was “Non-toxic” in each case.

Regarding `CC(=O)OCc1cc2ccccc2c2ccc3ccccc3c12`, the Activity entry in data set [1] and in data set [2] was “Non-toxic” throughout.

As for `OCc1cc2ccccc2c2ccc3c(c12)CCCC3`, the Activity result in data set [1] and in data set [2] was “Non-toxic” throughout.

Values taken from ChEMBL document CHEMBL3227943, “Synthesis and mutagenicity of 5,11-dimethylchrysene and some methyl-oxidized derivatives of 5-methylchrysene” (J Med Chem, 1979).
